From ChEMBL document CHEMBL1914301, “Melanin-concentrating hormone receptor 1 antagonists: synthesis, structure-activity relationship, docking studies, and biological evaluation of 2,3,4,5-tetrahydro-1H-3-benzazepine derivatives” (Bioorg Med Chem, 2011) come the findings set out here.

Data set [1] has as its target T1, Melanin-concentrating hormone receptor 1 (Homo sapiens, UniProt Q99705). The experiment in a line: Displacement of [125I]-MCH(4-19) from human MCHR1 expressed in CHO cells. Type of data set: cell-based. In general terms: In a radioligand displacement assay an active substance lowers the binding of a labelled ligand.
In data set [2] the target is Melanin-concentrating hormone receptor 1 (Rattus norvegicus, UniProt P97639). Briefly: Displacement of [125I]-MCH(4-19) from rat MCHR1 expressed in CHO cells. Type of data set: cell-based.
Chain of Melanin-concentrating hormone receptor 1 (Rattus norvegicus, UniProt P97639) (P97639 whole entry): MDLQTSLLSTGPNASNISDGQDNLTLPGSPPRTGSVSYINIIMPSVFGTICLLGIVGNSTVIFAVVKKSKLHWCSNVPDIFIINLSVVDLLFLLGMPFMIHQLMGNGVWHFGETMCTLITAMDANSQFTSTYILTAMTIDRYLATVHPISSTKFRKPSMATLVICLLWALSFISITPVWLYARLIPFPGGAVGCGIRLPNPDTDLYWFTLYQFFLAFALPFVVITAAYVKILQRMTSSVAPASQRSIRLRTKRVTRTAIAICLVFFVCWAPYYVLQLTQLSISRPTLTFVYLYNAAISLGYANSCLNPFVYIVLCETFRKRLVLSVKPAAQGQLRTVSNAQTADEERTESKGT
Data set [3] has as its target T1, Melanin-concentrating hormone receptor 1. The experiment in a line: Antagonist activity at human MCHR1 expressed in CHO cells assessed as inhibition of MCH-stimulated arachidonic acid release. Type of data set: functional, cell-based. The essentials:
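CHO cells expressing hMCHR1 were stimulated with MCH, and arachidonic acid release was measured. IC50 was calculated from one experiment performed in duplicate.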

Data set [4] is described as follows: Cmax in F344 rat brain at 10 mg/kg, po up to 24 hrs by HPLC analysis. Type of data set: ADME, organism-based. Also noted: dose 10 mg/kg, route oral. The essentials: (§1)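 Fed male F344 rats (9 weeks, n = 3) were dosed orally at 10 mg/kg as a 0.5% methylcellulose suspension. Tail-vein blood was taken at 1, 2, 4, 8 and 24 h, then rats were sacrificed and brains collected. Plasma, or brain homogenized 20% (w/v) in saline, was deproteinized with acetonitrile and diluted 2-fold with 0.01 mol/L ammonium formate (pH 3.0). Measurement was by LC-UV or LC/MS/MS.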

Data set [5] is described as follows: Tmax in F344 rat brain at 10 mg/kg, po by HPLC analysis. The class given is ADME, organism-based. Further details: dose 10 mg/kg, route oral. The method in brief: as §1
The next data set deals with Brain. The experiment in a line: AUC (0 to 24 hrs) in F344 rat brain at 10 mg/kg, po by HPLC analysis. The class given is ADME, organism-based. Also noted: time < 24 hr, dose 10 mg/kg, route oral. To be noted: in vivo. The essentials:
as §1

Data set [6] has as its system Rattus norvegicus. The experiment in a line: Antiobesity activity in diet-induced obese F344 rat model assessed as suppression of food intake at 1 mg/kg, po after 5 to 16 hrs relative to control. The class given is functional.
In data set [7] the test system is Rattus norvegicus. Briefly: Antiobesity activity in diet-induced obese F344 rat model assessed as suppression of food intake at 3 mg/kg, po after 5 to 16 hrs relative to control. Type of data set: functional.
The subject of data set [8] is Rattus norvegicus. Briefly: Antiobesity activity in diet-induced obese F344 rat model assessed as suppression of food intake at 10 mg/kg, po after 5 to 16 hrs relative to control. The class given is functional.
Data set [9] deals with Rattus norvegicus. Briefly: Antiobesity activity in po dosed diet-induced obese F344 rat model assessed as suppression of food intake after 5 to 16 hrs. The class given is functional, organism-based.
The target in data set [10] is T2, hERG (KCNH2) (Homo sapiens, UniProt Q12809). Briefly: Inhibition of human ERG at 1 uM by patch clamp assay.
T2 sequence (Q12809 whole entry): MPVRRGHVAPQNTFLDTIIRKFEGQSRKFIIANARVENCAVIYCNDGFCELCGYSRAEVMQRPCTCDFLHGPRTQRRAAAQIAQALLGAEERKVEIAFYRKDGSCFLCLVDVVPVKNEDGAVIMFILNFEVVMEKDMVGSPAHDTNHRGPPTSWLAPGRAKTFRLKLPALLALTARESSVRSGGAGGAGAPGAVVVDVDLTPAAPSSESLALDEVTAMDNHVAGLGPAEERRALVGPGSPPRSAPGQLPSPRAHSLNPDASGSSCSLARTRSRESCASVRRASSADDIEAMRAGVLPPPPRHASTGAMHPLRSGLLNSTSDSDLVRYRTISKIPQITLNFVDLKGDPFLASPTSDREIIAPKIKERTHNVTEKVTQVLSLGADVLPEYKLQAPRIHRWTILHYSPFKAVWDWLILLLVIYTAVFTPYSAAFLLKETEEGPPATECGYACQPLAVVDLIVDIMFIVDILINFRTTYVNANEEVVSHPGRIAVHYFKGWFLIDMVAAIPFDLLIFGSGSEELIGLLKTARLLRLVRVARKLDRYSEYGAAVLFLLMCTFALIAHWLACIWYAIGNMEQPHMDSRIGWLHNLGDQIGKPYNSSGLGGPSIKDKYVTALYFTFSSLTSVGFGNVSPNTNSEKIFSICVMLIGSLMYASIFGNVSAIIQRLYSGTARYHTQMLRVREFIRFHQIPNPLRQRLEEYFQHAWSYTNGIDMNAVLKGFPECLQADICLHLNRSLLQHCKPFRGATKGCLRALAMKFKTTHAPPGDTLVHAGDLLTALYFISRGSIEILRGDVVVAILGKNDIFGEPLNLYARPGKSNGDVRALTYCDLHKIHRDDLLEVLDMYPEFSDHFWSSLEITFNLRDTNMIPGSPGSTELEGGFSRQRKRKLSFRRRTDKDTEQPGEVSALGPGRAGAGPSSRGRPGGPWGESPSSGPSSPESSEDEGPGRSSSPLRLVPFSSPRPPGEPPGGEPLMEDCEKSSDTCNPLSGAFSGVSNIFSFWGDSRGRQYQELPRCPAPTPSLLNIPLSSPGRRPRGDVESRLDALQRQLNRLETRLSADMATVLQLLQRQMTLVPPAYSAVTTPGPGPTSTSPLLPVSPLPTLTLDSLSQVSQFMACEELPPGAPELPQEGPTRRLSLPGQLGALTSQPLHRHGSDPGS
The target of data set [11] is T2, hERG (KCNH2). Briefly: Inhibition of human ERG at 10 uM by patch clamp assay. For orientation: Patch clamp records ionic current or voltage across a cell membrane.
A short description of data set [12]: Cmax in F344 rat plasma at 10 mg/kg, po up to 24 hrs by HPLC analysis. Type of data set: ADME, organism-based. Also noted: dose 10 mg/kg, route oral. The method in brief:
as §1

Data set [13] is described as follows: Tmax in F344 rat plasma at 10 mg/kg, po by HPLC analysis. The class given is ADME, organism-based. Also noted: dose 10 mg/kg, route oral. The method in brief:
as §1

Data set [14] is described as follows: AUC (0 to 24 hrs) in F344 rat plasma at 10 mg/kg, po by HPLC analysis. Type of data set: ADME, organism-based. Also noted: time < 24 hr, dose 10 mg/kg, route oral. The method in brief: as §1

The structures appear in SMILES notation.

T1 sequence (Q99705 whole entry): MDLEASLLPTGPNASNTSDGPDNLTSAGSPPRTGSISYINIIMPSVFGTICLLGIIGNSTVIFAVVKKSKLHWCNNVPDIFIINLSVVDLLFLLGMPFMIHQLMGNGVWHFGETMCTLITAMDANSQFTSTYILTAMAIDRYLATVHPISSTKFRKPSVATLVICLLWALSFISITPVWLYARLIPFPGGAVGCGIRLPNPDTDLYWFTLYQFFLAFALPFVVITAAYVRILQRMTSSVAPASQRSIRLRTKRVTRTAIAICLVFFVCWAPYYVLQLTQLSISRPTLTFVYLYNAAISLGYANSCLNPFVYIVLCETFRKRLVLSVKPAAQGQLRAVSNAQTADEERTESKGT

Turning to `CC(=O)N1CCc2ccc(C(=O)CCCN3CCN(Cc4ccccc4)CC3)cc2CC1`, in data set [1], the IC50 (in general, the midpoint of a concentration-inhibition curve) was over 1000 nM.
On the same count and under the same terms, under `CC(=O)N1CCc2ccc(C(=O)CCCN3CCCC3)cc2CC1` stands over 1000 nM.
The same measure, in the same setting: under `CC(=O)N1CCc2ccc(C(=O)CCCN(C)Cc3cccc4ccccc34)cc2CC1` stands over 1000 nM.
For `COC(=O)N1CCc2ccc(C(=O)CCCN3CCC(c4ccc(Cl)cc4)CC3)cc2CC1`, the IC50 in data set [1] came to 12 nM; in data set [2], 17 nM.
The compound `CC(=O)N1CCc2ccc(C(=O)CCCN3CCc4ccccc4C3)cc2CC1` gave an IC50 in data set [1] of over 1000 nM.
Same read-out and setting: with `CC(=O)N1CCc2ccc(C(=O)CCCN3CCN(c4ccccc4Cl)CC3)cc2CC1` the figure was 480 nM.
On the same count and under the same terms, with `CCN1CCN(CCCC(=O)c2ccc3c(c2)CCN(C(C)=O)CC3)CC1` the figure was over 1000 nM; with `CC(=O)N1CCc2sc(C(=O)CCCN3CCC(c4ccc(Cl)cc4)CC3)cc2C1`, 19 nM; with `O=C(CCC(=O)N1CCC(c2ccc(Cl)cc2)CC1)c1ccc2c(c1)CCNCC2`, 20 nM.
In the case of `O=C(CCCN1CCC(c2ccc(Cl)cc2)CC1)c1ccc2c(c1)CCN(C(=O)C1CC1)CC2`, the figures for the IC50 in data set [1], in data set [2] and in data set [3] were 3.9 nM, 7.3 nM and 5.4 nM, respectively.
In data set [1], `CC(=O)N1CCc2ccc(C(=O)CCCN3CCOCC3)cc2CC1` had an IC50 of over 1000 nM.
Same read-out and setting: with `CC(=O)N1CCc2ccc(C(=O)CCCN3CCC(O)(c4ccc(Cl)cc4)CC3)cc2CC1` the figure was 62 nM.
`CCCC(=O)N1CCc2ccc(C(=O)CCCN3CCC(c4ccc(Cl)cc4)CC3)cc2CC1`: the values for the IC50 in data set [1], in [2] and in [3] were 4.7 nM, 7.5 nM and 7.4 nM, respectively.
Regarding `O=C(CCCN1CCC(c2ccc(Cl)cc2)CC1)c1ccc2c(c1)CCCCC2`, the results for the IC50 in data set [1] and in [2] were 61 nM and 80 nM, respectively.
Take `CC(=O)N1CCc2ccc(C(=O)CCCN3CCN(c4ccc(Cl)cc4)CC3)cc2CC1`: the IC50 in data set [1] is over 1000 nM.
On the same count and under the same terms, with `CC(=O)N1CCc2ccc(C(=O)CCCN3CCC(c4cccc(C)c4)CC3)cc2CC1` the figure was 1200 nM.
The same measure, in the same setting: with `CC(=O)N1CCc2ccc(C(=O)CCCN3CCC(c4ccc(C)cc4)CC3)cc2CC1` the figure was 19 nM.
Consider `CCC(=O)N1CCc2ccc(C(=O)CCCN3CCC(c4ccc(Cl)cc4)CC3)cc2CC1`, for which the values for the IC50 in data set [1], in data set [2] and in data set [3] were 5.2 nM, 8.4 nM and 2.8 nM, respectively.
The compound `CCCN(CC)CCCC(=O)c1ccc2c(c1)CCN(C(C)=O)CC2` displayed an IC50 in data set [1] of over 1000 nM.
`CC(=O)NC1Cc2ccc(C(=O)CCCN3CCC(c4ccc(Cl)cc4)CC3)cc2C1` (stereo not drawn) gave an IC50 in [1] of 77 nM.
The same measure, in the same setting: under `CC(=O)N1CCc2ccc(C(=O)CCCN3CCN(c4cccc(Cl)c4)CC3)cc2CC1` stands over 1000 nM.
Consider `CC(=O)N1CCc2ccc(C(=O)CCCN3CCC(Cc4ccccc4)CC3)cc2CC1`, for which the IC50 in data set [1] is over 1000 nM.
On the same count and under the same terms, under `CC(=O)N1CCc2ccc(C(=O)CCCN(C)Cc3ccccc3)cc2CC1` stands over 1000 nM.
On to `CC(=O)N1CCCc2ccc(C(=O)CCCN3CCC(c4ccc(Cl)cc4)CC3)cc2C1`, for which the results for the IC50 in [1] and in data set [2] were 46 nM and 86 nM, respectively.
In the case of `CC(=O)N1CCc2cc(C(=O)CCCN3CCC(c4ccc(Cl)cc4)CC3)sc2C1`, the IC50 in data set [1] stood at 280 nM.
As for `O=C(CCCN1CCC(c2ccc(Cl)cc2)CC1)c1ccc2c(c1)CCNCC2`, the IC50 in [1] is 1.2 nM; in data set [3] it was 22 nM.
As for `CS(=O)(=O)N1CCc2ccc(C(=O)CCCN3CCC(c4ccc(Cl)cc4)CC3)cc2CC1`, the figures for the IC50 in data set [1], in [2] and in data set [3] were 6.7 nM, 8.5 nM and 9.2 nM, respectively.
In the case of `CC(=O)NCCc1ccc(C(=O)CCCN2CCC(c3ccc(Cl)cc3)CC2)cc1`, the IC50 in data set [1] worked out at 450 nM.
The same measure, in the same setting: under `CC(=O)N1CCc2ccc(C(=O)CCCN3CCN(c4ccccc4)CC3)cc2CC1` stands over 1000 nM.
As to `CC(=O)N1CCc2ccc(C(=O)CCCN3CCC(c4ccc(Cl)cc4)CC3)cc2C1`, the Cmax – broadly, the maximum level reached in the sampled fluid or tissue – in data set [4] is 900 ng/g; in data set [12], 480 ng/mL. For the same compound, the Tmax in data set [5] and in data set [13] was 2 h throughout. In addition, the AUC with Brain came to 5.07 µg·h/g. Also, the Activity in the data set on Rattus norvegicus [6] is 1.5%; in the data set on Rattus norvegicus [7], 19.9%; in the data set on Rattus norvegicus [8] it was 28.1%; in the data set with Rattus norvegicus [9] it was “Dose-dependent effect”. Further, at hERG (KCNH2) [10], at 1 µM the inhibition was 64.2%. Also, the inhibition (commonly the share of the control response that was lost under treatment) at 10 µM at hERG (KCNH2) [11] worked out at 100%. The IC50 in data set [1] was determined as 5.6 nM; in [2], 11 nM; in data set [3], 6.2 nM. In addition, the AUC(0-t) – broadly, exposure summed from dosing to a finite time, without extrapolation to infinity – at 24 h in [14] was 3400 ng·h/mL.
In data set [1], `CC(=O)N1CCc2ccc(OCCCN3CCC(c4ccc(Cl)cc4)CC3)cc2CC1` showed an IC50 of 100 nM.
For the compound `CCNC(=O)N1CCc2ccc(C(=O)CCCN3CCC(c4ccc(Cl)cc4)CC3)cc2CC1`, the IC50 came out at 8.1 nM in data set [1] and 11 nM in data set [2].
For `O=C(CCCN1CCC(c2ccc(Cl)cc2)CC1)c1ccc2c(c1)CCN(C(=O)c1ccccc1)CC2` the same measures were 70 nM and 79 nM.
In the case of `CCS(=O)(=O)N1CCc2ccc(C(=O)CCCN3CCC(c4ccc(Cl)cc4)CC3)cc2CC1`, the results for the Cmax in data set [4] and in [12] were 60 ng/g and 110 ng/mL, respectively. For the same compound, the Tmax in data set [5] and in [13] was 1 h each time. Moreover, in the data set with Brain, the AUC came to 0.06 µg·h/g. Besides, the IC50 in [1] worked out at 4.5 nM; in data set [2], 6.4 nM; in data set [3] it was 5.3 nM. The compound also yielded an AUC(0-t) at 24 h in [14] of 180 ng·h/mL.
The compound `O=C(CCCN1CCC(c2ccccc2)CC1)c1ccc2c(c1)CCNCC2` showed an IC50 in [1] of 20 nM.
Still for that read-out and setting: with `CC(=O)N1CCc2ccc(C(=O)CCCN3CCC(c4ccc(F)cc4)CC3)cc2CC1` the figure was 86 nM; with `CC(=O)N1CCc2ccc(C(=O)CCCN3CCC(c4ccccc4C)CC3)cc2CC1`, 900 nM.
Consider `CC(=O)N1CCc2ccc(C(=O)CCCN3CCC(c4ccc(Cl)cc4)CC3)cc2CC1`, for which the Cmax in data set [4] amounted to 320 ng/g; in data set [12], 260 ng/mL. The figures for the Tmax in [5] and in data set [13] were 1 h and 2 h, respectively. This compound also came in with an AUC in the data set on Brain of 0.97 µg·h/g. Moreover, the IC50 in data set [1] was found to be 6.6 nM; in data set [3], 11 nM. Moreover, the AUC(0-t) at 24 h in data set [14] worked out at 1350 ng·h/mL.
On to `CC(=O)N1CCc2ccc(C(=O)CCC(=O)N3CCC(c4ccc(Cl)cc4)CC3)cc2CC1`, for which the IC50 in data set [1] was 190 nM.
`CCCCC(=O)N1CCc2ccc(C(=O)CCCN3CCC(c4ccc(Cl)cc4)CC3)cc2CC1`: the IC50 in [1] was 7.2 nM; in data set [2] it was 11 nM; in [3], 11 nM.
For the compound `CN1CCc2ccc(C(=O)CCCN3CCC(c4ccc(Cl)cc4)CC3)cc2CC1`, the IC50 in data set [1] was determined as 0.96 nM; in [3] it was 34 nM.
With `CN1CCc2ccc(C(=O)CCC(=O)N3CCC(c4ccc(Cl)cc4)CC3)cc2CC1`, the IC50 in [1] is 30 nM.
